Several values for one entry are separate records, joined by “and”; a condition that tells them apart may be missing. Equal entries are not always repeated. Entries after “also recorded” stand apart in the source; their conditions may differ.
How the values were obtained:
human KOR (CHO-KOR) [1] = molecular target: T1, human KOR (CHO-KOR) (Homo sapiens, UniProt P41145); experiment: Stimulation of [35S]-GTPγS binding, CHO-KOR membranes; assay type: biochemical; conditions: for EC50 KOR: [35S]-GTPγS binding, mean (SEM); for EC50 KOR / % stimulation KOR: dns: does not stimulate; for % stimulation KOR: percent maximal stimulation relative to U69,593 at 10 μM
Procedure, shortened: (§1)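 Rat MOR or DOR (C6) and human KOR (CHO) membranes (10–20 μg protein) were incubated 1 h at 25 °C in 50 mM Tris-HCl, 100 mM NaCl, 5 mM MgCl₂, pH 7.4, with 0.1 nM [³⁵S]-GTPγS, 30 μM GDP and varying test compound concentrations, then filtered on GF/C. % stimulation was taken relative to 10 μM DAMGO (MOR), DPDPE (DOR) or U69,593 (KOR). EC50 came from nonlinear regression; at least three assays in duplicate.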

rat MOR (C6-MOR) [2] = molecular target: T2, rat MOR (C6-MOR) (Rattus norvegicus, UniProt P33535); experiment: Stimulation of [35S]-GTPγS binding, C6-MOR membranes; assay type: biochemical; conditions: for Emax: read-out: % stimulation MOR; for % stimulation MOR: percent maximal stimulation relative to DAMGO at 10 μM
Procedure, shortened: as §1

human KOR (CHO-KOR) [3] = molecular target: T1, human KOR (CHO-KOR); experiment: [3H]-diprenorphine competitive displacement binding, CHO-KOR membranes
Procedure, shortened: (§2)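 Membranes came from C6 glioma cells stably expressing rat MOR or DOR, or CHO cells stably expressing human KOR. Membranes (20 μg protein) in 50 mM Tris-HCl pH 7.4 were incubated with 0.2 nM [³H]-diprenorphine and varying test compound concentrations for 1 h at room temperature, then filtered on GF/C. Nonspecific binding was defined with 10 μM naloxone. Ki came from logistic nonlinear regression; at least three assays in duplicate.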

rat DOR (C6-DOR) [4] = molecular target: T3, rat DOR (C6-DOR) (Rattus norvegicus, UniProt P33533); experiment: Stimulation of [35S]-GTPγS binding, C6-DOR membranes; assay type: biochemical; conditions: for % stimulation DOR: percent maximal stimulation relative to DPDPE at 10 μM; for % stimulation DOR / EC50 DOR: dns: does not stimulate; for EC50 DOR: [35S]-GTPγS binding, mean (SEM)
Procedure, shortened: as §1

rat DOR (C6-DOR) [5] = molecular target: T3, rat DOR (C6-DOR); experiment: [3H]-diprenorphine competitive displacement binding, C6-DOR membranes
Procedure, shortened: as §2

rat MOR (C6-MOR) [6] = molecular target: T2, rat MOR (C6-MOR); experiment: [3H]-diprenorphine competitive displacement binding, C6-MOR membranes
Procedure, shortened: as §2

[7] = displacement of [3H]-diprenorphine, mean (SEM), n = 3

Row | SMILES | EC50 (human KOR (CHO-KOR) [1]) [nM] | EC50 (rat MOR (C6-MOR) [2]) [nM] | Emax (rat MOR (C6-MOR) [2]) [%] | Ki (human KOR (CHO-KOR) [3]) [nM] | EC50 (rat DOR (C6-DOR) [4]) [nM] | % stimulation DOR (rat DOR (C6-DOR) [4]) | Ki (rat DOR (C6-DOR) [5]) [nM] | Ki (rat MOR (C6-MOR) [6]) [nM] | EC50 KOR (human KOR (CHO-KOR) [1]) | % stimulation KOR (human KOR (CHO-KOR) [1]) | % stimulation MOR (rat MOR (C6-MOR) [2]; dns: does not stimulate) | EC50 DOR (rat DOR (C6-DOR) [4]) | EC50 MOR (rat MOR (C6-MOR) [2]; [35S]-GTPγS binding, mean (SEM), dns: does not stimulate) | Binding, Ki KOR (human KOR (CHO-KOR) [3]; [7]) | Binding, Ki MOR (rat MOR (C6-MOR) [6]; [7])
1 | COc1ccccc1Cc1ccc2c(c1)[C@H](NC(=O)[C@@H](N)Cc1c(C)cc(O)cc1C)CCN2 [Compound 4a] | 1000 | 8.9 | 91 | 54 | 130 | 16 (2.2) % | 6.5 | 0.34 |  |  |  |  |  |  | 
2 | COc1cccc(Cc2ccc3c(c2)[C@H](NC(=O)[C@@H](N)Cc2c(C)cc(O)cc2C)CCN3)c1 [Compound 4b] |  | 4.4 | 99 | 27 | 230 | 10 (2.6) % | 5.4 | 0.11 | dns^d | displayed no agonist effect; also recorded: dns^d |  |  |  |  | 
3 | COc1ccc(Cc2ccc3c(c2)[C@H](NC(=O)[C@@H](N)Cc2c(C)cc(O)cc2C)CCN3)cc1 [Compound 4c] |  | 9.3 |  | 100 |  | did not stimulate GTPγS binding; also recorded: eliminating stimulation; also recorded: dns^d | 15 | 0.29 | dns^d | displayed no agonist effect; also recorded: eliminating stimulation; also recorded: dns^d | 55 (3.4) % | dns^d |  |  | 
4 | Cc1cc(O)cc(C)c1C[C@H](N)C(=O)N[C@@H]1CCNc2ccc(Cc3ccccc3O)cc21 [Compound 4d] | 270 | 9.8 | 89 | 5.7 | 1500 |  | 5.6 | 0.26 |  | 67% and 67 (3.5) % |  |  |  |  | 
5 | Cc1cc(O)cc(C)c1C[C@H](N)C(=O)N[C@@H]1CCNc2ccc(Cc3cccc(O)c3)cc21 [Compound 4e] | 230 | 4.8 | 96 | 16 | 140 | 67% and 67 (1.6) % | 1.4 | 0.19 |  |  |  |  |  |  | 
6 | Cc1cc(O)cc(C)c1C[C@H](N)C(=O)N[C@@H]1CCNc2ccc(Cc3ccc(O)cc3)cc21 [Compound 4f] |  |  |  | 420 |  | did not stimulate GTPγS binding; also recorded: dns^d | 130 | 1.7 | dns^d | displayed no agonist effect; also recorded: dns^d | no stimulation of GTP binding and dns | dns^d | dns |  | 
7 | COc1cccc2c1CC(Cc1ccc3c(c1)[C@H](NC(=O)[C@@H](N)Cc1c(C)cc(O)cc1C)CCN3)C2 (stereo partly drawn) [Compound 8a] |  | 1.9 |  | 67 |  | dns^d | 2.3 |  | dns^d | low affinity KOR antagonists; also recorded: dns^d | 48 (2.9) % | dns^d |  |  | 
8 | COc1ccc2c(c1)CC(Cc1ccc3c(c1)[C@H](NC(=O)[C@@H](N)Cc1c(C)cc(O)cc1C)CCN3)C2 (stereo partly drawn) [Compound 8b] |  | 7.9 |  | 33 |  | dns^d |  | 0.08 | dns | low affinity KOR antagonists and dns | 22 (3.7) % | dns^d |  |  | 
9 | Cc1cc(O)cc(C)c1C[C@H](N)C(=O)N[C@@H]1CCNc2ccc(CC3Cc4cccc(O)c4C3)cc21 (stereo partly drawn) [Compound 8c] | 25 |  |  | 0.77 |  | no stimulation at DOR; also recorded: dns^d |  |  |  | 92% and 92 (3.6) % | 66 (3.3) % | dns^d |  | subnanomolar binding affinity | subnanomolar binding affinity
10 | Cc1cc(O)cc(C)c1C[C@H](N)C(=O)N[C@@H]1CCNc2ccc(CC3Cc4ccc(O)cc4C3)cc21 (stereo partly drawn) [Compound 8d] |  | 7 |  | 41 |  | dns | 15 | 0.82 | dns | low affinity KOR antagonists and dns | 16 (2.4) % | dns |  |  | 

— PMC5691919 (ACS Chemical Neuroscience, 2017)
